# A selection: hits, their analogues and other compounds. The true share with any hit is near 4.6%.
# Arrestin-AP2 inh: human beta-arrestin and AP2 interaction inhibition. FITC-arrestin peptide / GST-AP2 beads, flow cytometry; AP2 beta2 appendage carries R879A mutation. inhibition, % at 10 µM. actives 0.31% (n = 340,000);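 active means inhibition above a set limit, near 3 SD of compounds lacking own fluorescence, cut at about 54% in these data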
#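 Test system: GST-tagged AP2 beta2-adaptin appendage (R879A) on 4 µm glutathione beads; also added: fluorescein-tagged arrestin peptide at 50 nM final; timing: 12 min plus 1 h, RT; signal: flow cytometry, FL1 (488/535 nm); read-out: percent drop in bead-associated FITC signal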
# ALR H2O2 inh: blocks human ALR sulfhydryl oxidase activity; purified ALR, DTT oxidation, H2O2 HRP-luminol luminescence; inhibition, % (concentration not given with the values); actives 3.8% (n = 290,000);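 active means mean replicate inhibition above about 79%, with every replicate also reaching it, limit read from the data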
# NLRP3 yeast inh: inhibitors of NALP3 inflammasome in yeast | inhibition, % at 10 µM | actives 0.39% (n = 330,000) | Yeast reconstituted NLRP3/ASC/caspase-1, beta-gal luminescence, 24 h;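 active means inhibition of 50% or more; inactive means inhibition below 50%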
# NALP1 yeast inh: NALP1 inhibition. actives 0.61% (n = 280,000). inhibition, % at 10 µM. S. cerevisiae NALP1/ASC/caspase-1 growth, X-gal OD620, 72 h; in the data active means inhibition mostly above about 24%, no sharp cut-off; inactive means mostly below about 32%
# PolyA inh: inhibitors of polyadenylation in S. cerevisiae. S. cerevisiae SKY197-pL101 polyadenylation reporter, beta-gal luminescence; efflux-impaired pdr1/pdr3 knockout yeast; score 100 = 6 SD above DMSO. activity score, % at 12 µM. actives 0.02% (n = 300,000);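 active means lowest replicate activity score at least 50, where 100 means six control SD above control mean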;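 further: yeast exposed to compound for 9 h at 30 °C; higher score means more reporter readthrough which indicates perturbed polyadenylation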
# Pemphigus Ab inh: inhibitors of pemphigus antibody binding to human desmoglein-3; DSG3-coupled beads, scFv-anti-DSG3-GFP binding, flow cytometry; active compounds read low; binding (percent of control), % at 10 µM; actives 0.48% (n = 310,000);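 active means binding more than 3 SD below its plate's average and above zero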;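 further: hits lower antibody fragment binding to DSG3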
# NALP3 confirm: NALP3 inhibition confirmation in yeast | yeast expressing human NALP3, luminescence | shares compounds with NLRP3 yeast inh | actives 81% (n = 1,300) | inhibition, % at 10 µM; in the data active means inhibition above about 48%
# Casp1 ASC ctr: caspase-1-ASC yeast counter-screen hit; shares compounds with NLRP3 yeast inh; yeast expressing Caspase-1-ASC, luminescence counter screen; inhibition, % at 10 µM; actives 66% (n = 1,000); AID 488784
# NALP3 yeast rt: retest-confirmed inhibitor of NALP3 in yeast | shares compounds with NLRP3 yeast inh | yeast expressing human NALP3, luminescence read-out | actives 53% (n = 1,000) | inhibition, % at 10 µM | AID 488794
# Arr-AP2 CP1: blocks beta-arrestin peptide binding to human AP2. inhibition, % at 10 µM. shares compounds with Arrestin-AP2 inh. actives 2% (n = 1,300). GST-AP2 beads, FITC arrestin peptide binding, flow cytometry; GST-fused beta2-adaptin appendage, R879A mutant;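 active means inhibition above a set limit, roughly 3 SD of non-fluorescent compound noise, cut at about 38% in these data; inactive means inhibition at or below that limit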;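 further: loss of bead fluorescence from 50 nM FITC arrestin peptide bound to appendage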
# GST-FITC bead: counter-screen for beta-arrestin AP2 inhibitors: GST-GSH bead binding | shares compounds with Arrestin-AP2 inh | inhibition, % at 10 µM | GST-fluorescein binding to GSH beads, fluorescence | actives 2% (n = 1,300);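 active means inhibition above 50%, about 3 SD of the inhibition seen with non-fluorescent compounds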;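 further: fluorescein maleimide labelled GST captured on 4 micron glutathione beads; higher means more loss of bead fluorescence from quenching or blocked binding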
# Hits are given with their value; – = inactive; · = not tested or not shown; ! = repeats disagree. Unless noted, no stated cut-off is given here; in the data, active means inhibition above about 50%; inactive means the rest.
SMILES,Arrestin-AP2 inh,ALR H2O2 inh,NLRP3 yeast inh,NALP1 yeast inh,PolyA inh,Pemphigus Ab inh,Arr-AP2 CP1,GST-FITC bead,others
Cc1ccc(-c2cc(-c3ccc(C)cc3)[n+](-c3ccc(C(=O)O)cc3)c(-c3ccc(C)cc3)c2)cc1,–,–,–,·,–,–,·,·,
COC(=O)C1=C(c2ccc(OC(F)(F)F)cc2)C[C@@H]2CC[C@H]1N2C(=O)N1CCC(O)CC1,–,–,–,·,·,–,·,·,
CC[N+]12CCC(CC1)C(=C(c1ccccc1)c1ccccc1)C2,–,–,–,–,–,–,·,·,
C[C@]12CCC3[C@@H](CC[C@@H]4C[C@H](O)CC[C@]34C)[C@@H]1CCC2=O (stereo not given in full),–,–,66.6,·,·,–,·,·,NALP3 confirm=61.5;Casp1 ASC ctr=70.6;NALP3 yeast rt=60.6
Cc1ccc(C[n+]2c(-c3ccc(C)cc3)cc(-c3ccc(C)cc3)cc2-c2ccc(C)cc2)cc1,–,–,77.6,·,–,–,·,·,NALP3 confirm=75.8;Casp1 ASC ctr=71.8;NALP3 yeast rt=75.3
O=C1C(Br)C2CCC1C2C(=O)O (stereo not given),·,·,·,·,·,–,·,·,
Cc1ccc(Cl)cc1N1CCN(CCN)CC1,–,–,58.7,–,–,–,·,·,NALP3 confirm=56.9;Casp1 ASC ctr=58.4;NALP3 yeast rt=67.0
COc1ccc2nc(NC3=NCCN3)sc2c1,–,–,94.7,93.1,–,–,·,·,NALP3 confirm=–
CC(C)COC(=O)N1Cc2ccccc2-n2nncc2C1,·,·,·,·,·,–,·,·,
CSCCC(NC(=O)CCC(=O)OC1CC[C@H]2[C@@H]3CC[C@H]4CC(=O)CC[C@]4(C)[C@H]3CC[C@]12C)C(=O)O (stereo not given in full),–,–,–,–,–,–,·,·,
CCOC(=O)c1c(/N=C/c2c(O)n(-c3ccccc3F)c(=S)[nH]c2=O)sc2c1CCCC2,84.2,·,–,–,–,–,–,–,
CC(=O)C1CCC2C3CCC4CC(O)CCC4(C)C3CCC12C (stereo not given),–,–,59.2,·,–,–,·,·,NALP3 confirm=69.3;Casp1 ASC ctr=60.1;NALP3 yeast rt=58.4
CC1CC2CC(=O)CCC2(C)C2CCC3(C)C(O)CCC3C12 (stereo not given),·,·,·,·,·,–,·,·,
O=C(c1ccc(Cl)cc1)C12CN3CN(CN(C3)C1)C2,105.5,–,–,–,–,–,–,–,
O=C(NCCO)c1nsnc1NCCCl,57.7,–,–,–,–,–,–,–,
COC(=O)C1=C(c2cccc(OCc3ccccc3)c2)C[C@@H]2CC[C@H]1N2C(=O)NCc1ccccc1OC,–,–,–,·,·,–,·,·,
CN1CCN(c2ccc(Cl)cc2N)CC1,–,–,–,–,–,–,·,·,
CN1CCN(c2ccc(N)cc2Cl)CC1,59.3,89.8,–,–,–,–,–,52.2,
O=c1c2ccccc2[se]n1-c1ccccc1,92.2,·,–,–,–,–,124.9!,–,
O=c1c2ccccc2nc(-c2ccccc2)n1-c1ccccc1,–,·,–,–,–,·,·,·,
c1ccc(N2[C@@H]3CC[C@H]2c2ccccc2C3)cc1,·,·,·,·,·,–,·,·,
c1ccc2sc(NC3=NCCN3)nc2c1,–,–,96.7,103.9,–,–,·,·,NALP3 confirm=94.9;Casp1 ASC ctr=99.3;NALP3 yeast rt=98.2
CN1C(=O)N(C)C(=O)C2(Cc3cc(NC(=O)c4ccccc4Cl)ccc3N3CCCC32)C1=O (stereo not given),56.2,–,–,–,–,–,–,–,
C[N+]12CCC(CC1)C(=C(c1ccccc1)c1ccccc1)C2,66.0,–,–,–,–,–,–,–,
CCOC(=O)c1c(/N=C/c2c(O)n(-c3ccc(F)cc3)c(=S)[nH]c2=O)sc2c1CCCC2,–,–,–,–,–,–,·,·,
CC1c2ccccc2-n2nncc2CN1C (stereo not given),–,·,·,·,·,–,·,·,
Clc1ccc(C(c2ccc(Cl)cc2)n2cc[n+](CC(OCc3ccc(Cl)cc3Cl)c3ccc(Cl)cc3Cl)c2)cc1 (stereo not given),–,–,–,·,·,–,·,·,

# Source: PubChem BioAssay (several laboratories)
